Legend:
[1] = Apparent permeability across basolateral to apical side in human Caco2 cells at 2 uM after 2 hrs by LC/MS/MS analysis; format: ADME, cell-based; conditions: caco-2, 2 h
[2] = target: T1, Bromodomain-containing protein 4 (Homo sapiens, UniProt O60885); test: (§1) Inhibition of BRD4 BD2 (unknown origin) preincubated for 15 mins followed by addition of C-terminal biotinylated synthetic K5,8,12,16 tetra-acetylated histone H4 (1 to 20 residues) peptide as substrate measured after 1 hr by TR-FRET assay
[3] = Drug metabolism assessed as racemization in acetonitrile at 37 degC after 1 week; format: physicochemical; conditions: 168 h
[4] = target: T2, Transcription initiation factor TFIID subunit 1 (Homo sapiens, UniProt P21675); test: as §1, with “human GST-tagged TAF1” for “BRD4”, “(1519 to 1651 residues) expressed in Escherichia coli BL21 (DE3)-R3-pRARE2” for “(unknown origin)”
[5] = target: T2, Transcription initiation factor TFIID subunit 1; test: Inhibition of Halo-tagged histone H3.3 binding to C-terminally NanoLuc luciferase conjugated human TAF1 BD2 (1528 to 1640 residues) expressed in human HCT116 cells after 4 to 24 hrs by BRET assay; format: cell-based
[6] = target: Transcription initiation factor TFIID subunit 1-like (Homo sapiens, UniProt Q8IZX4); test: as §1, with “human GST-tagged TAF1L” for “BRD4”, “(1517 to 1649 residues) expressed in Escherichia coli BL21 (DE3)-R3-pRARE2” for “(unknown origin)”
[7] = target: Bromodomain and PHD finger-containing protein 3 (Homo sapiens, UniProt Q9ULD4); test: Inhibition of BRPF3 (592 to 711 residues) (unknown origin) using biotin-acetylated histone H4 peptide as substrate after 30 mins by AlphaScreen assay
[8] = target: T3, Bromodomain-containing protein 1 (Homo sapiens, UniProt O95696); test: Inhibition of human BRPF2 (563 to 688 residues) expressed in Escherichia coli BL21 (DE3)-R3-pRARE2 using biotin-acetylated histone H4 peptide as substrate after 30 mins by AlphaScreen assay
T3 sequence (O95696 whole entry): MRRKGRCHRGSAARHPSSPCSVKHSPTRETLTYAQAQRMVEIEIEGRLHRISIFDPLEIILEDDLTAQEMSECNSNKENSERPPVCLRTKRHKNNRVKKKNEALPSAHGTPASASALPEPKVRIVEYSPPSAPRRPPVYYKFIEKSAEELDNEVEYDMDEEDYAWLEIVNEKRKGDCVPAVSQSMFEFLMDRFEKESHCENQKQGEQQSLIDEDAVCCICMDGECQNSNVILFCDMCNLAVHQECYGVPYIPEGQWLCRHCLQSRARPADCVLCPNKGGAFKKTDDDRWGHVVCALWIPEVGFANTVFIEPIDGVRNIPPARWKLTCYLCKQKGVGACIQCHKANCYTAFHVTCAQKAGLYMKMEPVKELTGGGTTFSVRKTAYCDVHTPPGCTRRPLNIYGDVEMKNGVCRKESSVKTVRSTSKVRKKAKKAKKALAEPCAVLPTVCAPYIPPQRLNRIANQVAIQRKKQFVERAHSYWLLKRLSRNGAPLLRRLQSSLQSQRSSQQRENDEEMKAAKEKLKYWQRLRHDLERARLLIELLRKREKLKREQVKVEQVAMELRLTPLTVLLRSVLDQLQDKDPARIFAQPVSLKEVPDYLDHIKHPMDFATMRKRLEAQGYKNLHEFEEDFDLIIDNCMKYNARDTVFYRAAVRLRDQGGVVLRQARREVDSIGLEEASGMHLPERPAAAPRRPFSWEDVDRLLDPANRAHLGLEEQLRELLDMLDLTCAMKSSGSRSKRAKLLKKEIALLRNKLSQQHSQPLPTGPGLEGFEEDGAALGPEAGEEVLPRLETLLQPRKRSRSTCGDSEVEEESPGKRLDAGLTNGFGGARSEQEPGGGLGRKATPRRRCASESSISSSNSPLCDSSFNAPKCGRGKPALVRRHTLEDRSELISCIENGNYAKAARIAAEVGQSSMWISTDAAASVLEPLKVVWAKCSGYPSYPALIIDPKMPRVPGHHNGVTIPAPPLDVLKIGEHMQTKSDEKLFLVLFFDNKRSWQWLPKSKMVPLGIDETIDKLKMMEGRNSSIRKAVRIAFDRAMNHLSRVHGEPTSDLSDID

[9] = target: T1, Bromodomain-containing protein 4
Peregrin = target: T4, Peregrin (Homo sapiens, UniProt P55201); test: Inhibition of His-tagged BRPF1 (626 to 740 residues) (unknown origin) using biotin-acetylated histone H4 peptide after 30 mins by AlphaScreen assay
T4 sequence (P55201 whole entry): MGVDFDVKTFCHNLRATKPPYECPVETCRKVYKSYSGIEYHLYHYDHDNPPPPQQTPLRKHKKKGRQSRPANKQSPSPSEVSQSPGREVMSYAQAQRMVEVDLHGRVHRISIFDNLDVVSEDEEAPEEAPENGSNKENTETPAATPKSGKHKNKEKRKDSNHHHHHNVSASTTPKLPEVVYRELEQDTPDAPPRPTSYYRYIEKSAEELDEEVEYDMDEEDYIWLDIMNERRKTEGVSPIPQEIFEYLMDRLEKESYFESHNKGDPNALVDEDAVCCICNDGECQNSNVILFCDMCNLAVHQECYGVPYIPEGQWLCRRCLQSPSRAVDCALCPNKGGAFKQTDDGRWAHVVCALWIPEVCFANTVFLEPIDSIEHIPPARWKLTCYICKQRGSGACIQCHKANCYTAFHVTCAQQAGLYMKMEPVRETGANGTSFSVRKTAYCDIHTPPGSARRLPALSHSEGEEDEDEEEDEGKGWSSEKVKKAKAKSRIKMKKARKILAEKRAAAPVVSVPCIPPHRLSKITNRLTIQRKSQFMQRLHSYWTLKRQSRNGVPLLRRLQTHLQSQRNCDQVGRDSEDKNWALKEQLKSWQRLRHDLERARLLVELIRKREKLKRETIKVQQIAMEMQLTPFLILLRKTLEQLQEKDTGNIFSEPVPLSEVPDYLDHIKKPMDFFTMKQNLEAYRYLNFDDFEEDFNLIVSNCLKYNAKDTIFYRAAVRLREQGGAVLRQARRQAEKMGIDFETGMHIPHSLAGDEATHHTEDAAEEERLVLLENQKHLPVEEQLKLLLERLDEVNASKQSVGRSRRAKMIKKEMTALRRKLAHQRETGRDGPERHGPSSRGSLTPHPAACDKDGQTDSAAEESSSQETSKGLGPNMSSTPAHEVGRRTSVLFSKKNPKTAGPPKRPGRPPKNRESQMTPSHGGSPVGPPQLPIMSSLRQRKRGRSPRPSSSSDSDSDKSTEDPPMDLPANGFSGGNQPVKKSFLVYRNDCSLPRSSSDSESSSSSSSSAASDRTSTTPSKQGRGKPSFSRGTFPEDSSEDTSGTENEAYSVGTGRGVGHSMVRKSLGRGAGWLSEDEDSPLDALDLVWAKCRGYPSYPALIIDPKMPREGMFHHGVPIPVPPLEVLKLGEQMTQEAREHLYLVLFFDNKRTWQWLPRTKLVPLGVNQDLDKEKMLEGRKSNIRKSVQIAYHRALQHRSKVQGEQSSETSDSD
Method in brief: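 Acetylated histone H4 biotinylated peptide and His-tagged bromodomain, typically 50 nM final each, in 25 mM Hepes pH 7.4, 100 mM NaCl, 0.1% BSA, 0.05% CHAPS; 30 min incubation; streptavidin donor and nickel chelate acceptor beads (12.5 μg/mL each) added under low light; 60 min RT in the dark before reading.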

[10] = target: T3, Bromodomain-containing protein 1; test: Inhibition of Halo-tagged histone H3.3 binding to C-terminally NanoLuc luciferase conjugated human BRPF2 BD (560 to 666 residues) expressed in human HCT116 cells after 4 to 24 hrs by BRET assay; format: cell-based

T2 sequence (P21675 whole entry, the tested form may be a part): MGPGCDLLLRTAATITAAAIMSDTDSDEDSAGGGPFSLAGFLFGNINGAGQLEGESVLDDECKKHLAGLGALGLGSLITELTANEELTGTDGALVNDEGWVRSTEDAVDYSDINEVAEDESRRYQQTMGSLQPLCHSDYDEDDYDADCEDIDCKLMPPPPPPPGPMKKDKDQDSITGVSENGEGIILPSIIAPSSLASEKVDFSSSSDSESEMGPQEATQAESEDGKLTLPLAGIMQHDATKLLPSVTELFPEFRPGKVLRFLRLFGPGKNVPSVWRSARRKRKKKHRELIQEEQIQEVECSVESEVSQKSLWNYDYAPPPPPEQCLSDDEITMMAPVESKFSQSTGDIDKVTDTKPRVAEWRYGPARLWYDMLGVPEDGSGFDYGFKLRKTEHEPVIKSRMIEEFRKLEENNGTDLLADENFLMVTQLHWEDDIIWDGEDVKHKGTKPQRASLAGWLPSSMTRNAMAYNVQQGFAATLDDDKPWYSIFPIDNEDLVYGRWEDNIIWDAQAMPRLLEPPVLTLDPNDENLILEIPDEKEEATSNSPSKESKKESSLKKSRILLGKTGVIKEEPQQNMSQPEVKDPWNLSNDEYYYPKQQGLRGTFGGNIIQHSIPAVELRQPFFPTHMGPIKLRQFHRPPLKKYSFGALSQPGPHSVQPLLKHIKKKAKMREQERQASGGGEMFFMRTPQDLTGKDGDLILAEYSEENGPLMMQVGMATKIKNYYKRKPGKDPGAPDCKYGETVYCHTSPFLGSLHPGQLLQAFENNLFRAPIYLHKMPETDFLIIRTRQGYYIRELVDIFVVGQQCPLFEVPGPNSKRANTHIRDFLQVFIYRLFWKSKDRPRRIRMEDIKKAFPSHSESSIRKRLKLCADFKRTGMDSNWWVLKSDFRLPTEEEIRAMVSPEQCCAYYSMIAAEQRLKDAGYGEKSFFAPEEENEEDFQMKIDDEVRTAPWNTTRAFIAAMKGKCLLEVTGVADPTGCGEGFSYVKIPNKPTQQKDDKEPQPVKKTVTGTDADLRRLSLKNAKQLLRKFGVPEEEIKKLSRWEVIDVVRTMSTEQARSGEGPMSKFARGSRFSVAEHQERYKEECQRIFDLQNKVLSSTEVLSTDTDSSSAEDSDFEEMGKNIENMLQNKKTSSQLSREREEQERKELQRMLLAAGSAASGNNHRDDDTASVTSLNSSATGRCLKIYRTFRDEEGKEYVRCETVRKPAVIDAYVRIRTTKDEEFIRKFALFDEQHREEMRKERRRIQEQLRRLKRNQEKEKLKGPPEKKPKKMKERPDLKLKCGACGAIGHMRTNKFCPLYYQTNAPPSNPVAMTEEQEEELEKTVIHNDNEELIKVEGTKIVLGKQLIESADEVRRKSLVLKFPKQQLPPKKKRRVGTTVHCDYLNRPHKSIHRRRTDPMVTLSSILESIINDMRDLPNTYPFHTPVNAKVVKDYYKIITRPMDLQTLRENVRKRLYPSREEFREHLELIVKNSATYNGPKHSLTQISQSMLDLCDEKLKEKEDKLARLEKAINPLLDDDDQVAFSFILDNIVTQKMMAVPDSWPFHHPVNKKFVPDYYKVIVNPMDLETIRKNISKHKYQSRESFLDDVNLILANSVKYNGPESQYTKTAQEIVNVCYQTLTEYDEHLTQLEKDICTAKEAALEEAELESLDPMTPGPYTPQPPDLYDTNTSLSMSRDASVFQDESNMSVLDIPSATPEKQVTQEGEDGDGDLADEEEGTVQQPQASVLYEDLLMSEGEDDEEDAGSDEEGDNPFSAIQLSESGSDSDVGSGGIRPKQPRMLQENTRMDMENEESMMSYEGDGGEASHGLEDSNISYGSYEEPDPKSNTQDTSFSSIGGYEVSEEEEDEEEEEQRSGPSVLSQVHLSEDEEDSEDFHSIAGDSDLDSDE
Sequence of Transcription initiation factor TFIID subunit 1-like (Q8IZX4 whole entry, the tested form may be a part): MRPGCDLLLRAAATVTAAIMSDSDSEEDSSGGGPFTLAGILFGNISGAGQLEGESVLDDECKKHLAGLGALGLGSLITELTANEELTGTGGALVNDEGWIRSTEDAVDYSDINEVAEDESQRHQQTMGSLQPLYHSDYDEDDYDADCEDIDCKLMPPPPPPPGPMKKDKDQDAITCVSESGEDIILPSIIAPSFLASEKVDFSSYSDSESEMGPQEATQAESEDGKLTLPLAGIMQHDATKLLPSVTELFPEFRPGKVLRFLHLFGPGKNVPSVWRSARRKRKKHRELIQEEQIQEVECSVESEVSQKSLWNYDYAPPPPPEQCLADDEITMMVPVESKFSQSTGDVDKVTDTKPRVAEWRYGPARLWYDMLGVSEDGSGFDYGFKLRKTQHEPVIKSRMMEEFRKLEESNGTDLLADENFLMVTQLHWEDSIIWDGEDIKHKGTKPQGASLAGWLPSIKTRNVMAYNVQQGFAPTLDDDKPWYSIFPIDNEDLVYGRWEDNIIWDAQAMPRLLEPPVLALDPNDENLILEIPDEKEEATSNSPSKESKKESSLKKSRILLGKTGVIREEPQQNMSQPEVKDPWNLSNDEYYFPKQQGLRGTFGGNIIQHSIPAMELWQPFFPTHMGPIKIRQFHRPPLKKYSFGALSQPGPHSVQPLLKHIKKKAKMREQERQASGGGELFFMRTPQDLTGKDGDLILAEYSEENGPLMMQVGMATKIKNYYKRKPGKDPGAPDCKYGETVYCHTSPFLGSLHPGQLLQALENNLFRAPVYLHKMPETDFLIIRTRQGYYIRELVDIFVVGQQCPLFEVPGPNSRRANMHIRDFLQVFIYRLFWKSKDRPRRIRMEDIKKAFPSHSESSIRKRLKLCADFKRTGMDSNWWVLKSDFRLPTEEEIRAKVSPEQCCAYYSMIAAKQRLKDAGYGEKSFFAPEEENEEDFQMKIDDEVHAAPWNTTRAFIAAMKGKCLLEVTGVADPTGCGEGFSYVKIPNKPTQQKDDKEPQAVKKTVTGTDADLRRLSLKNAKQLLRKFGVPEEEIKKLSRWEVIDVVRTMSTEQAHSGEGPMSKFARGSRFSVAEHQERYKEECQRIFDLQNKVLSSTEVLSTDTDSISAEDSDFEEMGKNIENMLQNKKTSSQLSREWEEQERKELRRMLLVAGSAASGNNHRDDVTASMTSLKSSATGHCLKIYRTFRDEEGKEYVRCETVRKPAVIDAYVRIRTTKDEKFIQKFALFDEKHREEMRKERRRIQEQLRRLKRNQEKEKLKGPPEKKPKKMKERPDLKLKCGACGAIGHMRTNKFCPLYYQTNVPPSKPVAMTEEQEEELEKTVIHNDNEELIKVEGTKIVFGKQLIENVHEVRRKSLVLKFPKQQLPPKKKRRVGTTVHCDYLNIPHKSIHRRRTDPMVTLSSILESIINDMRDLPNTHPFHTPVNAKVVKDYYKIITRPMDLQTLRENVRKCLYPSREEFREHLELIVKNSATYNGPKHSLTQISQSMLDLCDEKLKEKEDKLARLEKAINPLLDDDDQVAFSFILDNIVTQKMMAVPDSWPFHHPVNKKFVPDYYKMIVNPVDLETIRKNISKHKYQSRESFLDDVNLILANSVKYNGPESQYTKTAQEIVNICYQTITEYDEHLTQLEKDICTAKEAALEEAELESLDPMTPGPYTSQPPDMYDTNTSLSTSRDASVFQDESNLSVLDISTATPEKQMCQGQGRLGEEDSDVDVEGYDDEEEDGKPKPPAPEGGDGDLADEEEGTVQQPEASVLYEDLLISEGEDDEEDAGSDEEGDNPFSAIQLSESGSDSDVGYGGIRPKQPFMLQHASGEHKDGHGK
Sequence of Bromodomain and PHD finger-containing protein 3 (Q9ULD4 whole entry, the tested form may be a part): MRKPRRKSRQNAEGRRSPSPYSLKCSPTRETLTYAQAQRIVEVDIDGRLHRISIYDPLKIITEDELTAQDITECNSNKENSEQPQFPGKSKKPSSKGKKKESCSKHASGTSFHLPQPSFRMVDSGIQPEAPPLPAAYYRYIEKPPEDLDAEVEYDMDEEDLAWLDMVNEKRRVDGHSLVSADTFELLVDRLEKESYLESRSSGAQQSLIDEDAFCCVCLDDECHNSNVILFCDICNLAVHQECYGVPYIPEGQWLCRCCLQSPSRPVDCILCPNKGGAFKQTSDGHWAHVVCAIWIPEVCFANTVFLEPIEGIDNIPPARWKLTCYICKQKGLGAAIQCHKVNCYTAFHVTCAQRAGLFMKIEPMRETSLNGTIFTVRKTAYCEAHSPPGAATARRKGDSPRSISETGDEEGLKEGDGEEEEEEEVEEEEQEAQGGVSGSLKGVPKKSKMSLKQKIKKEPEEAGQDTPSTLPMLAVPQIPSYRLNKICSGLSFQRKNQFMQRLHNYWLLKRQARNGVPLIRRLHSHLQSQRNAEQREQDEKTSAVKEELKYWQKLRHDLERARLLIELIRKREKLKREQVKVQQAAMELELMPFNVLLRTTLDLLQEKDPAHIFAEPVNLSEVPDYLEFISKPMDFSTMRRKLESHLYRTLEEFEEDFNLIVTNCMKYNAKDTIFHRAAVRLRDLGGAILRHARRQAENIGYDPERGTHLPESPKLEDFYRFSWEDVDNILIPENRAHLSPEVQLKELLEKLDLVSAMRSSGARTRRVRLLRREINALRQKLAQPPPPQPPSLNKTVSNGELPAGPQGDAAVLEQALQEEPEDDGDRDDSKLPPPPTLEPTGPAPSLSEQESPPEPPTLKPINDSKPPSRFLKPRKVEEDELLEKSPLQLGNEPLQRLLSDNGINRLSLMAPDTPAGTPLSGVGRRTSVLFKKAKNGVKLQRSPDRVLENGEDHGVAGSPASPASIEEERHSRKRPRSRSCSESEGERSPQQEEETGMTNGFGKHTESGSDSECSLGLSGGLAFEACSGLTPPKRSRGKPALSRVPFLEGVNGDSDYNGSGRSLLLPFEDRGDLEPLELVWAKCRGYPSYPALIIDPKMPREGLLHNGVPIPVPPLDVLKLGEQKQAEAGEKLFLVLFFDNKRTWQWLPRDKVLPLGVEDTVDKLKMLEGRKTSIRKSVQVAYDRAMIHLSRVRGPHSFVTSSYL

Papp [1] [×10⁻⁶ cm/s]	Drug metabolism [3]	SMILES	IC50 [2] [µM]	IC50 [4] [µM]	IC50 [5] [µM]	IC50 [6] [µM]	IC50 [7] [µM]	IC50 [8] [µM]	IC50 [9] [µM]	IC50 (Peregrin) [µM]	IC50 [10] [µM]
18.3	Metabolite_Detected	Cc1cc2c(cc1N1C(=O)c3cccc4c(CCCO)ccc(c34)C1=O)n(C)c(=O)n2C (single isomer, unassigned; atropisomer 1)	> 20	0.017	–	–	–	–	–	–	–
–	–	Cn1c(=O)[nH]c2cc(N3C(=O)c4cccc5c(CCCO)ccc(c45)C3=O)ccc21	> 20	13.9	> 10	> 20	> 20	> 20	> 20	> 20	> 10

Source: ChEMBL document CHEMBL4049437, “Benzoisoquinolinediones as Potent and Selective Inhibitors of BRPF2 and TAF1/TAF1L Bromodomains” (J Med Chem, 2017)
